Source: ChEMBL document CHEMBL1135995, “Structure-activity relationships of methoctramine-related polyamines as muscular nicotinic receptor noncompetitive antagonists. 3. Effect of inserting the tetraamine backbone into a macrocyclic structure” (J Med Chem, 2002)

Columns and labels:
[1] = target: Muscarinic acetylcholine receptor M3 (Cavia porcellus) (UniProt Q8VH26); assay: Antagonist activity against Muscarinic acetylcholine receptor M3 of isolated Guinea Pig Longitudinal ileum; type: functional, tissue-based
Chain of Muscarinic acetylcholine receptor M3 (Cavia porcellus) (Q8VH26 1-587): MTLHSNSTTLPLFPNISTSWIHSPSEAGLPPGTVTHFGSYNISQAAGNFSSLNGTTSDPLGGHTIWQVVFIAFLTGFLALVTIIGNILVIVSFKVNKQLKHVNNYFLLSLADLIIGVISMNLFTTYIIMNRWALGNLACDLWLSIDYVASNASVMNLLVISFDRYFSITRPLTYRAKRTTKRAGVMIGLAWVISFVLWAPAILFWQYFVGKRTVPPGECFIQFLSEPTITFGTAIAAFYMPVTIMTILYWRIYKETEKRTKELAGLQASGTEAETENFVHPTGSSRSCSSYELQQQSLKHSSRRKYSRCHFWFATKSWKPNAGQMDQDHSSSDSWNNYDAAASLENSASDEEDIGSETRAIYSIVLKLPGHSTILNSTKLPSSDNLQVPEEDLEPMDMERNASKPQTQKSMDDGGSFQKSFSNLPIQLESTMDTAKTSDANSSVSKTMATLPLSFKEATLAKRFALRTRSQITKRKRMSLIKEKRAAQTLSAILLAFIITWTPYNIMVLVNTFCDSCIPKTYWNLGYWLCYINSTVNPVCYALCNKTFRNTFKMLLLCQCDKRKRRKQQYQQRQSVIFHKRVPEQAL
Procedure, shortened: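 Guinea pig terminal ileum longitudinal muscle (2 cm segments) in PSS, with tension recorded isotonically. After ≥30 min equilibration, APE curves (0.01-0.5 µM) were run at 30 min intervals, the second serving as control. A new curve followed 60 min antagonist incubation, with the antagonist at a single 5 µM concentration in triplicate. EC50 was estimated graphically, with untreated parallel tissues as controls.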

[2] = target: Acetylcholine receptor (Torpedo californica) (UniProt P02710+P02712+P02718+P02714); assay: Antagonist activity against Nicotinic acetylcholine receptor (nAChR) of isolated Torpedo; type: functional
Procedure, shortened: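 Ethidium fluorescence displacement used nAChR-rich membranes from frozen Torpedo californica electric organ (1 µM receptor) with ethidium 7 µM and carbachol 1 mM in 50 mM NaPi, pH 7.4. Competing ligand was added stepwise, with excitation at 480 nm and emission read at 540-740 nm. Kapp was derived by a logarithmic formula (Herz et al.).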

[3] = tested on: Muscarinic acetylcholine receptor M2 (Cavia porcellus); assay: Antagonist activity against Muscarinic acetylcholine receptor M2 of isolated Guinea Pig Left artium
Acetylcholinesterase = Acetylcholinesterase (Homo sapiens, UniProt P22303); assay: Inhibitory activity on Acetylcholinesterase (AChE) from human erythrocytes
Chain of Acetylcholinesterase (P22303 whole entry): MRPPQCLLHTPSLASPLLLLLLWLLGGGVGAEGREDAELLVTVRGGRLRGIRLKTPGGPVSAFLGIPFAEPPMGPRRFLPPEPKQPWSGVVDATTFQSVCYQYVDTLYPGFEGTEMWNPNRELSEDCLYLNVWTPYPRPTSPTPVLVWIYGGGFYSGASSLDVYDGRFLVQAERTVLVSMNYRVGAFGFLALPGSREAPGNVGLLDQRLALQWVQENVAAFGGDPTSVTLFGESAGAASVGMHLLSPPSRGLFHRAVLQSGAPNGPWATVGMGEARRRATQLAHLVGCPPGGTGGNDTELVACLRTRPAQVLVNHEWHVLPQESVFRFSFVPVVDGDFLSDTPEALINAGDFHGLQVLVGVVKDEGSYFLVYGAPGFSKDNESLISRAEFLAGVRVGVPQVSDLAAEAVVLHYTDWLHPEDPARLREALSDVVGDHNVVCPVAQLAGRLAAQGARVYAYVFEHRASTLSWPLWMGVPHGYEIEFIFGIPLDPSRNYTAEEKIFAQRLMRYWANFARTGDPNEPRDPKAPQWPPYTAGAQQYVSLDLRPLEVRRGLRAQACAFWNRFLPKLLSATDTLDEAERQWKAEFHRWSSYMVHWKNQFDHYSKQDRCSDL

[4] = Antagonist activity against Nicotinic acetylcholine receptor (nAChR) of isolated Frog rectus Abdominis Muscle; type: functional, tissue-based; settings: Amphibia
[5] = target: T1, Acetylcholine receptor subunit delta (Torpedo californica) (UniProt P02718); settings: fish
T1 sequence (whole entry): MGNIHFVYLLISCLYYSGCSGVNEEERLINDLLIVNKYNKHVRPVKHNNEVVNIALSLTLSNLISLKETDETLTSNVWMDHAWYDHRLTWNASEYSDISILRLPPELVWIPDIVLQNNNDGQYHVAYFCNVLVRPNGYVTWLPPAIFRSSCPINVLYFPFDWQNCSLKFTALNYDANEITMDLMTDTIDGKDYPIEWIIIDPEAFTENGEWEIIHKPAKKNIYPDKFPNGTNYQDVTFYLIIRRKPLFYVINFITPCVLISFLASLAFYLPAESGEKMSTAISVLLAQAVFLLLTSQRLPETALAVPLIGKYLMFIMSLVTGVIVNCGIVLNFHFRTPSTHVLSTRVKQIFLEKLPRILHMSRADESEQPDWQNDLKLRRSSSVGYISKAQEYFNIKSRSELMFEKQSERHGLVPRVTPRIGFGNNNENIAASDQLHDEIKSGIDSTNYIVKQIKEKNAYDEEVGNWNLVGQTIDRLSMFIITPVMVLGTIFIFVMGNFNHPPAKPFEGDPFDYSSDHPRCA

Compound | pKB [1] | pKapp [2] | pKB [3] | IC50 (Acetylcholinesterase) [nM] | IC50 [4] [nM] | pKapp [5]
COc1ccccc1CN(C)CCCCCC(=O)N(C)CCCCCCCCN(C)C(=O)CCCCCN(C)Cc1ccccc1OC | 5.55 | 4.99 | 6.39 | – | – | –
COc1ccccc1CN1CCCCCC(=O)N(C)CCCCCCCCN(C)C(=O)CCCCCN(Cc2ccccc2OC)Cc2ccc(cc2)-c2ccc(cc2)C1 | – | 5.1 | – | 53700 | 525 | –
COc1ccccc1CN(CCCCCCN)CCCCCCCCN(CCCCCCN)Cc1ccccc1OC | – | – | – | – | 331 | 6.4
COc1ccccc1CN1CCCCCCN(C)CCCCCCCCN(C)CCCCCCN(Cc2ccccc2OC)Cc2ccc(cc2)C1 | – | 6.43 | – | – | 3470 | –
COc1ccccc1CNCCCCCCNCCCCCCCCCCCCNCCCCCCNCc1ccccc1OC | 5.98 | 5.66 | 7.35 | – | – | –
COc1ccccc1CN1CCCCCCCCN(Cc2ccccc2OC)CCCCCCNCc2ccc(cc2)-c2ccc(cc2)CNCCCCCC1 | – | – | – | – | 1200 | 5.48
COc1ccccc1CN1CCCCCCCCN(Cc2ccccc2OC)CCCCCCNCc2ccc(cc2)CNCCCCCC1 | – | – | – | – | 324 | 6.01
COc1ccccc1CN1CCCCCCCCN(Cc2ccccc2OC)C(=O)CCCCCNCc2ccc(cc2)-c2ccc(cc2)CNCCCCCC1=O | < 5 | 6.64 | < 5 | 3390 | 589 | –
COc1ccccc1CN1CCCCCCN(C)CCCCCCCCN(C)CCCCCCN(Cc2ccccc2OC)Cc2ccc(cc2)-c2ccc(cc2)C1 | – | 6.35 | – | – | 447 | –
COc1ccccc1CNCCCCCCNCCCCCCCCNCCCCCCNCc1ccccc1OC [METHOCTRAMINE] | 6.14 | 6.21 | – | – | 1170 | –
COc1ccccc1CN1CCCCCCCCN(Cc2ccccc2OC)CCCCCCNCc2ccc(cc2)Cc2ccc(cc2)CNCCCCCC1 | < 5 | 6.26 | – | – | 191 | –
COc1ccccc1CN(CCCCCCCCN(Cc1ccccc1OC)C(=O)CCCCCN)C(=O)CCCCCN | – | 6.46 | – | 33100 | 158 | –
COc1ccccc1CN1CCCCCCCCN(Cc2ccccc2OC)C(=O)CCCCCNCc2ccc(cc2)CNCCCCCC1=O | < 5 | 6.47 | < 5 | 1410 | 170 | –
CN1CCCCCCCCN(C)CCCCCCNCc2ccc(cc2)-c2ccc(cc2)CNCCCCCC1 | – | < 4 | – | – | 4270 | –
COc1ccccc1CNCCCCCCNCc1ccc(-c2ccc(-c3ccc(CNCCCCCCNCc4ccccc4OC)cc3)cc2)cc1 | < 5 | 6.35 | < 5 | – | 501 | –
COc1ccccc1CN1CCCCCCN(C)CCCCCCCCN(C)CCCCCCN(Cc2ccccc2OC)Cc2ccc(cc2)Cc2ccc(cc2)C1 | < 5 | 6.21 | < 5 | – | 229 | –
